Tests used:
Assay type in all cases: functional
Mus musculus [1] = species on record: Mus musculus; assay: Autopsy data was evaluated as average body weight/g
Outline: (§1)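 BDF1 female mice (19–21 g); Lewis lung carcinoma, 10⁶ cells implanted im in the leg on day 0, and the tumor-bearing leg amputated on day 8. Dosing after amputation was 160 mg/kg ip from day 8, Q2Dx4, given as a saline suspension. Survival was tracked to day 40. Mice dying and those killed on day 40 were autopsied for body weight, lung weight and metastasis counts (<2 mm, >2 mm). Survival was reported as median survival time and %ILS, with ≥25% ILS counted as active.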

Mus musculus [2] = assay: Effect on postoperative lewis lung carcinoma model, was evaluated as […] on BDF1 female mice, administered intraperitoneally; parameters: unit not given beside the values; outline: as §1
Mus musculus [3] = assay: Effect on postoperative lewis lung carcinoma model, was evaluated as increase in life span on BDF1 female mice, administered intraperitoneally; outline: as §1
Mus musculus [4] = species on record: Mus musculus; assay: Autopsy data was evaluated as average number of metastasis in <2 mm; outline: as §1
Mus musculus [5] = species on record: Mus musculus; assay: Autopsy data was evaluated as average lung weight, mg; outline: as §1
Mus musculus [6] = species on record: Mus musculus; assay: Autopsy data was evaluated as average number of metastasis in >2 mm; outline: as §1

SMILES | Average body weight (Mus musculus [1]) [g] | MST (Mus musculus [2]) | Increase in life span (Mus musculus [3]) [%] | Average No. of metastasis (Mus musculus [4]) | Average lung weight (Mus musculus [5]) [mg] | Average No. of metastasis (Mus musculus [6])
O=C1CN2C[C@@H]3C(=O)NC(=O)CN3C[C@@H]2C(=O)N1 | 19.3 | 28 | 4 | 0 | 640 | 22
O=C1CN2C[C@@H]3C(=O)N(CN4CCOCC4)C(=O)CN3C[C@@H]2C(=O)N1CN1CCOCC1 | 19.2 | >40 | >48 | 0 | 358 | 6
O=C1CN2C[C@H]3C(=O)N(CN4CCOCC4)C(=O)CN3C[C@@H]2C(=O)N1CN1CCOCC1 | 18.9 | 26 | <0 | 0 | 700 | 38
O=C1CN2C[C@H]3C(=O)NC(=O)CN3C[C@@H]2C(=O)N1 | 16.9 | 28 | 4 | 0 | 853 | 48
